ChEMBL document CHEMBL1145477, “Activity of T-1106 in a hamster model of yellow Fever virus infection” (Antimicrob Agents Chemother, 2007)

Assays:
Type in all cases: functional
Yellow fever virus [1] = assay: Antiviral activity against YFV Jimenez infected in Syrian golden hamster assessed as mean day to death after 21 days post-infection at 50 mg/kg, ip bid for 7 days; settings: route intraperitoneal
Yellow fever virus [2] = assay: Antiviral activity against YFV Jimenez infected in Syrian golden hamster assessed as serum alanine aminotransferase at 50 mg/kg, ip bid for 7 days; settings: route intraperitoneal
In short: (§1)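 YFV (Jimenez)-infected female hamsters were treated b.i.d. i.p. or p.o. Serum was drawn by ocular sinus at 6 dpi. ALT was read with a colorimetric kit adapted to microplates: substrate plus serum for 30 min at 37°C, then colour reagent and developer, absorbance at 505 nm. Values are IU/liter against saline controls.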

Yellow fever virus [3] = assay: Antiviral activity against YFV Jimenez infected in Syrian golden hamster assessed as weight change at 50 mg/kg, po bid for 7 days
Yellow fever virus [4] = assay: Antiviral activity against YFV Jimenez infected in Syrian golden hamster liver treated 4 hrs before viral challenge assessed as mean day to death at 50 mg/kg/day, ip bid for 8 days; settings: route intraperitoneal
Yellow fever virus [5] = assay: Antiviral activity against YFV Jimenez infected in Syrian golden hamster liver treated 4 hrs before viral challenge assessed as alanine aminotransferase at 50 mg/kg/day, ip bid for 8 days; settings: route intraperitoneal; in short: as §1

NC(=O)c1ncn([C@@H]2O[C@H](CO)[C@@H](O)[C@H]2O)n1 [RIBAVIRIN]
Activity (Yellow fever virus [1]): 6 days
Activity (Yellow fever virus [2]): 120 IU/L
Activity (Yellow fever virus [3]): 1.3 g
Activity (Yellow fever virus [4]): 6 days
Activity (Yellow fever virus [5]): 120 IU/L
